According to ChEMBL document CHEMBL1122967 (J Med Chem, 1985):

Legend:
Assay type in all cases: ADME, organism-based
Conditions in all cases: in vivo
[1] = system: Rattus norvegicus; assay: Distribution of [125I]AC in rest of the brain after intravenous administration in rat after 1hour, expressed as percent dose/gram
How it was run: (§1)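 Rats received the radioiodinated ligand intravenously and were killed with ether at 1 h or 2 h (six per time point). Organs and brain regions (striatum, cerebellum, thalamus, rest of brain) were sampled and counted. Uptake was calculated as percent injected dose per gram tissue, reported ± SD. The striatum/cerebellum ratio was taken from the regional uptake values.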

[2] = system: Rattus norvegicus; assay: Distribution of [125I]AC in heart after intravenous administration in rat after 1hour, expressed as percent dose/gram; how it was run: as §1
[3] = system: Rattus norvegicus; assay: Distribution of [125I]AC in blood after intravenous administration in rat after 1hour, expressed as percent dose/gram; how it was run: as §1
[4] = system: Rattus norvegicus; assay: Distribution of [125I]-AC in blood after intravenous administration in rat after 2hours, expressed as percent dose/gram; how it was run: as §1
[5] = system: Rattus norvegicus; assay: Distribution of [125I]-AC in thalamus after intravenous administration in rat after 1hour, expressed as percent dose/gram; how it was run: as §1
[6] = system: Rattus norvegicus; assay: Distribution of [125I]AC in cerebellum after intravenous administration in rat after 1hour, expressed as percent dose/gram; how it was run: as §1
[7] = system: Rattus norvegicus; assay: Distribution of [125I]AC in thalamus after intravenous administration in rat after 2hours, expressed as percent dose/gram; how it was run: as §1
[8] = system: Rattus norvegicus; assay: Distribution of [125I]-AC in heart after intravenous administration in rat after 2hours, expressed as percent dose/gram; how it was run: as §1
[9] = system: Rattus norvegicus; assay: Distribution of [125I]AC in striatum after intravenous administration in rat after 1hour, expressed as percent dose/gram; how it was run: as §1
[10] = system: Rattus norvegicus; assay: Distribution of [125I]AC in striatum after intravenous administration in rat after 2hours, expressed as percent dose/gram; how it was run: as §1
[11] = organism: Rattus norvegicus; assay: Ratio of striatum/cerebellum distribution in rat after 1 hr; how it was run: as §1
[12] = organism: Rattus norvegicus; assay: Ratio of striatum/cerebellum distribution in rat after 2 hr; how it was run: as §1
[13] = system: Rattus norvegicus; assay: Distribution of [125I]AC in rest of the brain after intravenous administration in rat after 2hours, expressed as percent dose/gram; how it was run: as §1
[14] = system: Rattus norvegicus; assay: Distribution of [125I]-AC in cerebellum after intravenous administration in rat after 2hours, expressed as percent dose/gram; how it was run: as §1
[15] = system: Rattus norvegicus; assay: Distribution of [125I]iodoclebopride in thalamus after intravenous administration in rat after 1hour, expressed as percent dose/gram; how it was run: as §1
[16] = system: Rattus norvegicus; assay: Distribution of [125I]iodoclebopride in blood after intravenous administration in rat after 2hours, expressed as percent dose/gram; how it was run: as §1
[17] = system: Rattus norvegicus; assay: Distribution of [125I]iodoclebopride in striatum after intravenous administration in rat after 2hours, expressed as percent dose/gram; how it was run: as §1
[18] = system: Rattus norvegicus; assay: Distribution of [125I]Iodoclebopride in rest of the brain after intravenous administration in rat after 1hour, expressed as percent dose/gram; how it was run: as §1
[19] = system: Rattus norvegicus; assay: Distribution of [125I]Iodoclebopride in rest of the brain after intravenous administration in rat after 2hours, expressed as percent dose/gram; how it was run: as §1
[20] = system: Rattus norvegicus; assay: Distribution of [125I]iodoclebopride in heart after intravenous administration in rat after 2hours, expressed as percent dose/gram; how it was run: as §1
[21] = system: Rattus norvegicus; assay: Distribution of [125I]iodoclebopride in cerebellum after intravenous administration in rat after 2hours, expressed as percent dose/gram; how it was run: as §1
[22] = system: Rattus norvegicus; assay: Distribution of [125I]iodoclebopride in cerebellum after intravenous administration in rat after 1hour, expressed as percent dose/gram; how it was run: as §1
[23] = system: Rattus norvegicus; assay: Distribution of [125I]iodoclebopride in striatum after intravenous administration in rat after 1hour, expressed as percent dose/gram; how it was run: as §1
[24] = system: Rattus norvegicus; assay: Distribution of [125I]iodoclebopride in blood after intravenous administration in rat after 1hour, expressed as percent dose/gram; how it was run: as §1
[25] = system: Rattus norvegicus; assay: Distribution of [125I]iodoclebopride in thalamus after intravenous administration in rat after 2hours, expressed as percent dose/gram; how it was run: as §1
[26] = system: Rattus norvegicus; assay: Distribution of [125I]iodoclebopride in heart after intravenous administration in rat after 1hour, expressed as percent dose/gram; how it was run: as §1

COc1cc(N)c(I)cc1C(=O)NC1CCN(Cc2ccccc2)CC1
Tissue distribution [1]: 0.18%
Tissue distribution [2]: 0.35%
Tissue distribution [3]: 0.33%
Tissue distribution [4]: 0.29%
Tissue distribution [5]: 0.27%
Tissue distribution [6]: 0.26%
Tissue distribution [7]: 0.22%
Tissue distribution [8]: 0.3%
Tissue distribution [9]: 0.5%
Tissue distribution [10]: 0.38%
Ratio [11]: 1.92
Ratio [12]: 1.65
Tissue distribution [13]: 0.16%
Tissue distribution [14]: 0.23%

COc1cc(N=[N+]=[N-])c(I)cc1C(=O)NC1CCN(Cc2ccccc2)CC1 [IODOAZIDOCLEBOPRIDE]
Tissue distribution [15]: 1.25%
Tissue distribution [16]: 0.34%
Tissue distribution [17]: 2.52%
Tissue distribution [18]: 0.78%
Tissue distribution [19]: 0.73%
Tissue distribution [20]: 1.34%
Tissue distribution [21]: 1.06%
Tissue distribution [22]: 1.13%
Tissue distribution [23]: 2.52%
Tissue distribution [24]: 0.32%
Ratio [11]: 2.23
Ratio [12]: 2.37
Tissue distribution [25]: 1.12%
Tissue distribution [26]: 1.61%
